Screening data deposited in PubChem BioAssay by several laboratories.
This is a sample that favours compounds with a hit; in the whole collection about 3.8% have one here.
SDO1 yeast rescue: restores growth of sdo1-depleted yeast. S. cerevisiae sdo1-depleted JHY4D growth rescue, OD600 30 h; active compounds read high; pdr5 snq2 efflux-pump mutant strain. hit rate 0.21% among 140,000. AID 817. z-score at 10 µM;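 active means z-score above 3 at both the 24 hr and the 30 hr optical density reads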
Yeast life ext: yeast lifespan extension; inhibition of the nicotinamide effect, % at 10 µM; AID 775; S. cerevisiae growth with nicotinamide, OD615; deaD strain in restrictive glucose medium; hit rate 0.68% among 130,000;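 active means inhibition above a set limit, placed 3 SD over the median of all compounds, cut at about 26% in these data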
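Test system: DeaD-strain S. cerevisiae / Buffer or medium: restrictive glucose medium / Also added: nicotinamide 1.5 mM / Doses: one concentration, 10 µM, DMSO 0.25% / Schedule: 48 h at 30 °C / Signal: OD615 measurement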
BB579 growth dn: chemicals that inhibit yeast BB579 growth in restrictive medium (lifespan-shortening candidates) | S. cerevisiae BB579 growth, OD615, 48 h | inhibition, % at 10 µM | hit rate 0.51% among 140,000 | AID 804;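 active means inhibition above a set limit, 3 SD over the mean compound inhibition, cut at about 44% in these data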
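controls = amphotericin B 10 µg/mL, positive | assay system = DeaD yeast strain BB579 | schedule = 48 h compound exposure at 30 °C after 4 h preincubation | detection = OD615 turbidity measurement | medium = restrictive CSMM-D medium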
RAM network inh: inhibitors of the yeast RAM network; S. cerevisiae dse1pr::URA3 reporter, 5-FOA growth OD615, 2 d; analog-sensitive cbk1-as2 kinase mutant strain; inhibition, % at 50 µM; hit rate 1.8% among 190,000; AID 868;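 active means inhibition above a set limit, 3 SD over mean compound inhibition, cut at about 8.4% in these data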;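 further: inhibition rescues growth on 5-FOA so higher OD means more RAM inhibition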
Measles CPE: protection of cells from measles virus | Measles virus-infected cells, CPE protection, absorbance | protection (pct of control), % at 4 µM | hit rate 1.5% among 140,000 | AID 841; in the data active means protection mostly above about 24%, no sharp cut-off; inactive means mostly below about 26%
Large screens that a line does not name were inactive.

CCOc1cc(NC(=O)C2CCCCC2)c(OCC)cc1NC(=O)c1ccccn1	none (no result: SDO1 yeast rescue, Yeast life ext, BB579 growth dn, Measles CPE)
Cc1ccc(Cn2c(C(=O)O)cc3sccc32)cc1	Yeast life ext 26.3
CCOC(=O)CC(N)c1cccc([N+](=O)[O-])c1 (centres undefined)	none (no result: SDO1 yeast rescue, Yeast life ext, BB579 growth dn, Measles CPE)
CCNc1nc(NC(C)(C)C)nc(N2CCCCC2)n1	none (no result: SDO1 yeast rescue, Yeast life ext, BB579 growth dn, Measles CPE)
CCCOC(=O)c1ccc(Oc2cn[nH]c2-c2ccc(OCC)cc2O)cc1	BB579 growth dn 63.8
CCOC(=O)c1cc(CC)sc1NC(=O)c1ccc(N2C(=O)CCC2=O)cc1	none
O=C(O)C(Cc1c[nH]c2ccccc12)NS(=O)(=O)c1cccc2nsnc12 (centres undefined)	none
O=C(Cc1cccs1)Nc1nc2c(s1)CCCC2	Measles CPE 92.5
NC(=O)C1C(c2ccccc2)=C1c1ccccc1	Measles CPE 56.8
CCOC(=O)C1CCCN(c2ccc(NC(=O)c3snc4c(=O)[nH]c(C)nc34)cc2)C1 (centres undefined)	RAM network inh 9.8
COc1ccc(CC(=O)NC(C)c2nnc(SCC(=O)Nc3cc(C)ccc3OC)n2C)cc1 (centres undefined)	none (no result: SDO1 yeast rescue, Yeast life ext, BB579 growth dn, Measles CPE)
CCOc1ccc(C2=C(C=Nc3c(C)n(C)n(-c4ccccc4)c3=O)C(c3ccc(F)cc3)c3ccccc3O2)cc1 (centres undefined)	RAM network inh 8.5
Cc1ccc(C(C2C(=O)CC(C)(C)CC2=O)C2C(=O)CC(C)(C)CC2=O)s1	Yeast life ext 34
CN(C)/C=C(\C=N\OCc1ccc(Cl)cc1Cl)C(=O)Nc1ccc(Cl)c(Cl)c1	RAM network inh 11
Cc1ccc(CN2CC34C=CC(O3)C(C(=O)NCc3ccco3)C4C2=O)cc1 (centres undefined)	Measles CPE 30
O=C(c1ccccc1)C1C(=O)c2ccccc2C1=O	Yeast life ext 26.7
COc1ccc(N2CCN(Cc3nc4ccccc4n3C)CC2)cc1	Measles CPE 37.1
O=c1c2[nH]c3ccccc3c2ncn1Cc1ccncc1	none
CCc1ccc(/C=N/NC(=O)C(=O)NCCCN2CCOCC2)cc1	none
COc1cccc(C2CC(c3ccccc3)=NN2S(=O)(=O)c2ccc(C)cc2)c1OC (centres undefined)	RAM network inh 11 (no result: SDO1 yeast rescue, Yeast life ext, BB579 growth dn, Measles CPE)
CC(C)CSc1nc2c(=O)[nH][nH]c(=O)c2n1Cc1ccccc1	none (no result: Yeast life ext)
Cn1cc(/C=C2\SC(=O)NC2=S)c2ccccc21	RAM network inh 10.1 (no result: SDO1 yeast rescue, Yeast life ext, BB579 growth dn, Measles CPE)
O=C(O)C1=C(OCc2ccc(F)c(F)c2)C(=O)NCC1	none (no result: SDO1 yeast rescue, Yeast life ext, BB579 growth dn, Measles CPE)
CN1C(=O)C(Cl)(Cl)C(=O)c2ccccc21	Yeast life ext 47.1
Cn1c(=O)c(C(=O)NCC2CCCO2)c(O)c2ccccc21 (centres undefined)	none (no result: SDO1 yeast rescue, Yeast life ext, BB579 growth dn, Measles CPE)
CC(=O)N1c2ccccc2N(Cc2ccc(C)cc2C)C(=O)C1(C)C	none
Cn1c(Sc2ccc(Br)cc2)c(C=O)c2ccccc21	RAM network inh 10.2
Cc1noc(C)c1COC(=O)CCOc1ccccc1	none
CCOC(=O)c1sc(NC(=O)COC(=O)C(CCSC)NC(C)=O)nc1C (centres undefined)	none
COc1ccc(-c2noc(CCC(=O)NCCc3cccc(C)c3)n2)cc1	none (no result: SDO1 yeast rescue, Yeast life ext, BB579 growth dn, Measles CPE)
COc1ccc(C(=O)N2CCCC2)cc1	none
CC(C)c1ccc2c(c1)[C@H]1OCC[C@H]1[C@@H](c1cccs1)N2	none
COc1ccc(S(=O)(=O)n2oc(=O)cc2-c2ccccc2)cc1	none
COc1cc(CNc2ccc(C(=O)O)cc2)cc(Br)c1OCC(=O)NC(C)(C)C	Measles CPE 35
COC(=O)c1ccc(C)c(NC(=O)CN(c2ccccc2)S(=O)(=O)N(C)C)c1	none (no result: SDO1 yeast rescue, Yeast life ext, BB579 growth dn, Measles CPE)
CCOc1ccc(-c2[nH]ncc2Oc2cccc(OC)c2)c(O)c1	BB579 growth dn 85.8
c1ccc(-c2ccc(-c3ccccn3)nn2)nc1	BB579 growth dn 68.0
COc1ccc(S(=O)(=O)Cc2ccc(C(=O)NCc3ccc(F)cc3)o2)cc1	Measles CPE 31.7
Cc1ccc(-c2ccc(/C=N\NC(=O)c3cc4c(ccc5ccccc54)o3)o2)cc1[N+](=O)[O-]	Measles CPE 51.0
O=C(Nc1nccs1)c1ccc2c(=O)n3c(nc2c1)CCCCC3	Yeast life ext 50.8
COCC(C)OC(=O)/C(C#N)=C\c1coc2ccc(C)cc2c1=O (centres undefined)	BB579 growth dn 63.5
Cc1noc(C)c1COC(=O)CCN1c2ccccc2Sc2ccccc21	RAM network inh 10.4
